# Results gathered from unrelated publications.
# Target: Mitogen-activated protein kinase 3 (MAPK3, Homo sapiens, UniProt P27361)
Structure (SMILES),test,system,conditions,quantity,value
CNc1cccc2cc(C(=O)Nc3ccc(C(=O)O)cc3)c(=O)[nH]c12,"enzyme activity, inhibitor",,10 µM,inhibition,1.9%
CCC(=O)N[C@@H]1CC[C@H](C(=O)N(C)c2ccc(-c3nc4ccccc4o3)cc2)C1,"cell-free assay, competition with immobilised ligand",,1 µM,remaining binding,100%
COc1cc2ncnc(Nc3ccc(Oc4ccccc4)c(C)c3C)c2cc1OC,"enzyme activity, inhibitor",,1 µM,inhibition,0%
Nc1ncnc2occ(-c3ccc(NC(=O)Nc4cc(C(F)(F)F)ccc4F)cc3)c12,"cell-free assay, inhibitor",,20 µM,remaining signal,100%
CN1CCC2(CC1)NC(=O)c1c(c3ccc(Cl)c(Cl)c3n1C)C2C#N (racemic),"thermal stability, DSF",,10 µM,ΔTm,0.3 °C
O=C(Nc1cnn(-c2csc(C(=O)NC3COC3)c2)c1)Nc1c(F)cccc1Cl,"enzyme activity, inhibitor",,5 µM,remaining activity,92.4%
CCC1(CC)NC(=O)c2c(c3ccc(Cl)c(Cl)c3n2C)C1C#N (stereo not shown),"thermal stability, DSF",,10 µM,ΔTm,0 °C
Cc1c[nH]c2nccc(Oc3c(F)cc(Nc4cc(Cl)nc(N)n4)cc3F)c12,"cell-free assay, competition with immobilised ligand",,0.1 µM,remaining binding,90%
O=C(Nc1cnn(-c2csc(C(=O)NC3COC3)c2)c1)Nc1ccccc1Cl,"enzyme activity, inhibitor",,5 µM,remaining activity,92.8%
CC(C)(C)C(=O)c1sc(NC2CCCCC2)nc1N,"enzyme activity, inhibitor",,10 µM,remaining activity,73%
COc1cc(Nc2cnc(C#N)c(O[C@H](C)CN(C)C)n2)ncc1-c1cnn(C)c1,"enzyme activity, inhibitor, radiometric",,10 µM,remaining activity,71%
O=C(N[C@H]1CCCCC/C=C\C2C[C@@]2(C(=O)O)NC(=O)[C@@H]2C[C@@H](Oc3ccncc3)CN2C1=O)OC1CCCC1 (stereo partly shown),"binding, competition with immobilised ligand",,1 µM,remaining binding,69%
Cn1c2c(c3ccc(Cl)c(Cl)c31)C(C#N)C(C)(C)NC2=O (stereo not shown),"thermal stability, DSF",,10 µM,ΔTm,0.1 °C
Nc1nc(NC2CCCCC2)sc1C(=O)c1ccccc1,"enzyme activity, inhibitor",,10 µM,remaining activity,20%
Cn1c2c(Cl)c(Cl)ccc2c2cn[nH]c(=O)c21,"thermal stability, DSF",,10 µM,ΔTm,0.1 °C
COc1ccc(COc2ccc(Cc3cnc(N)nc3N)cc2OC)cc1,cell-free assay,,0.5 µM,remaining signal,99.1%
Cc1cc(C)c(-n2ccn3nc(-c4cccnc4)cc23)cc1NC(=O)c1cc(C#N)cc(S(F)(F)(F)(F)F)c1,"cell-free assay, competition with immobilised ligand",,0.1 µM,remaining binding,95.2%
CCN1CCN(Cc2ccc(NC(=O)c3ccc(C)c(/C=C/c4cnc5[nH]ccc5c4OC)c3)cc2C(F)(F)F)CC1,"target engagement in cells, inhibitor, chemoproteomics",A-375,0.5 µM,inhibition,-18.7%
COc1ccc2c(c1)O[C@H](c1ccc(OC)c(OC)c1)C[C@@H]2NC(=O)C1(c2ccc3c(c2)OC(F)(F)O3)CC1,"cell-free assay, competition with immobilised ligand",,1 µM,remaining binding,100%
O=C1Nc2ccc(Cl)cc2C1=Cc1cc(Cl)c(O)c(Cl)c1,cell-free assay,,0.5 µM,remaining signal,88.2%
N#CC1c2c([nH]c3c(Cl)c(Cl)ccc23)C(=O)NC12CCCCC2 (racemic),"thermal stability, DSF",,10 µM,ΔTm,0.1 °C
Nc1cnc(N2CCc3cc(S(=O)(=O)Nc4c(F)cc(Cl)cc4F)cc(N4CCCC4=O)c32)nc1,"cell-free assay, competition with immobilised ligand",,1 µM,remaining binding,91%
CC(C)(O)[C@H]1CC[C@H](Nc2ccc3ncc(-c4cccc(C(F)(F)F)c4)n3n2)CC1,"enzyme activity, inhibitor",,1 µM,remaining activity,94%
COc1cc(Nc2c(C#N)cnc3cc(OCCCN4CCN(C)CC4)c(OC)cc23)c(Cl)cc1Cl,cell-free assay,,0.5 µM,remaining signal,98.9%
CCCS(=O)(=O)Nc1ccc(F)c(C(=O)c2c[nH]c3ncc(-c4ccc(Cl)cc4)cc23)c1F,"enzyme activity, inhibitor",,1 µM,inhibition,< 20%
FC(F)(F)Oc1cccc(-c2cnc3ccc(-c4ccncc4)nn23)c1,"enzyme activity, inhibitor, radiometric",,1 µM,activity vs control,105%
N#CCCc1ccc2c(c1)-c1[nH]c3ccc([N+](=O)[O-])cc3c1CC(=O)N2,cell-free assay,,0.5 µM,remaining signal,95.1%
Cc1nc(Cc2cccc(C(F)(F)F)c2)sc1-c1ccc(C(N)=O)nc1,"cell-free assay, competition with immobilised ligand",,1 µM,remaining binding,96%
CC(C)(C)c1nc2c(s1)c1nc(N)ncc1c1ccc(NS(=O)(=O)c3c(F)cccc3F)c(F)c12,"enzyme activity, inhibitor, radiometric",,1 µM,remaining activity,84%
N#CC1(c2ccccn2)CCN(Cc2cc(C(=O)N3CCCC3)c(=O)n3ccccc23)CC1,"cell-free assay, competition with immobilised ligand",,1 µM,remaining binding,91%
Cn1c2c(Cl)c(Cl)ccc2c2cc[nH]c(=O)c21,"thermal stability, DSF",,10 µM,ΔTm,-0.4 °C
N#CC(=C(N)Sc1ccc(N)cc1)c1ccccc1C(F)(F)F,cell-free assay,,0.5 µM,remaining signal,116%
FC(F)c1nc2ccccc2n1-c1nc(N2CCOCC2)nc(N2CCOCC2)n1,"enzyme activity, inhibitor",,10 µM,remaining activity,106%
CCN1CCN(Cc2ccc(NC(=O)c3ccc(C)c(Oc4ccnc5[nH]ccc45)c3)cc2C(F)(F)F)CC1,"target engagement in cells, inhibitor, chemoproteomics",A-375,5 µM,inhibition,-51.2%
